Test: Toxicity liver stage against HepG2, at 10uM
Format: cell-based
Parameters: test concentration 10 uM, cell line HepG2-A16-CD81EGFP
Conditions: human, HepG2-A16-CD81EGFP cells; read-out: INHIBITION
Method in brief: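 Uninfected HepG2-A16-CD81EGFP cells, 3 × 10^3 per well, 1536-well, plated on prespotted compound at 10 μM final, parasite-free screening media added to match infected plates; puromycin 10 μM positive, DMSO 0.5% negative; run in parallel with 48 h PbLuc assay at 37 °C, 5% CO2; viability by CellTiter-Glo luminescence, normalized to controls.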

First: Cc1n[nH]c2c1C(c1ccncc1)SCC(=O)N2 (centres undefined)
Second: Cc1[nH]n(-c2ccccc2)c2nnc(N)c1-2
The cytotoxicity at 10 µM of the first is lower: 4.96% for the first, 12.4% for the second.

Going from O=C(N1CCCC1)N1CCC2(CC1)C(=O)N(CC1CC1)c1ccccc12 to O=C1CC2(CCCCN2C(=O)c2ccncc2)CN1CC1CC1 (centres undefined), the cytotoxicity at 10 µM falls from 7.15% to 2.17%.

Compared with COc1cc(N2CC[C@@H](OC)[C@@H]2Cc2cnn(C)c2)ncn1, CN(C)C(=O)COCc1cncc2c1CCN(Cc1cnn(C)c1)C2 is lower in cytotoxicity at 10 µM: -0.155% for the first, -3.48% for the second.

Compared with CCOCC1CN(C(=O)c2cccs2)Cc2nn(C)cc21 (centres undefined), Cn1cc(N2CCC3(CCN(C(=O)c4cccn4C)C3)C2=O)cn1 (centres undefined) is higher in cytotoxicity at 10 µM: -1.63% for the first, 2.93% for the second.

Compared with Cc1csc(CN2CC[C@H]3C[C@H](c4nnc(C)[nH]4)O[C@@H]3C2)n1, CCCc1nc(C)c(C(=O)NC2CCN(c3ncccn3)CC2)s1 is higher in cytotoxicity at 10 µM: -19.6% for the first, 16.7% for the second.

First: Cc1nn(CC(F)F)c2c1c(C(F)F)cc(=O)n2CC(=O)O
Second: Cc1csc(CNC(=O)NCC(O)c2ccc(F)cc2F)n1 (centres undefined)
The cytotoxicity at 10 µM of the first is higher: 2.84% for the first, -10.8% for the second.

Going from CCCNC(=O)C(C)n1cc(Br)cn1 (centres undefined) to CNC(=O)c1cccc(Nc2cnn(C)c2)c1, the cytotoxicity at 10 µM rises from -19.7% to 6.77%.

Going from COCCC(=O)NCCc1nc2cc(-c3ccc(OC)cc3)ncn2n1 to COC(=O)c1ccc(-c2cc(C(F)(F)F)cc(N(C)C)n2)cc1, the cytotoxicity at 10 µM falls from 10.5% to -0.409%.

Compared with CC(O)c1cn(Cc2ccc(F)cc2)nn1 (centres undefined), OCC(O)CSCc1cn(-c2ccc(F)c(Cl)c2)nn1 (centres undefined) is higher in cytotoxicity at 10 µM: 4.78% for the first, 9.51% for the second.

Going from Cn1cc(C2CCCN2C(=O)c2cnc(-c3ccco3)s2)cn1 (centres undefined) to O=C(NC[C@H]1OC[C@@H]2CCN(Cc3ccco3)C[C@@H]21)c1ccsc1, the cytotoxicity at 10 µM falls from 3.88% to -18.3%.

First: CC1c2ccc(F)cc2CCN1C(=O)c1[nH]c(=O)[nH]c(=O)c1N (centres undefined)
Second: Cc1ncc(CN(C)C(=O)Nc2cccc(N3CCNC3=O)c2)s1
The cytotoxicity at 10 µM of the first is lower: -5.22% for the first, 9.97% for the second.

Compared with CC(NC(=O)CN(C)C(C)C)c1ccc(Oc2cccnc2)c(F)c1 (centres undefined), Cc1cccc(CC(=O)NS(=O)(=O)c2ccc(F)c(F)c2)c1 is lower in cytotoxicity at 10 µM: 2% for the first, -5.23% for the second.

First: CCNC(=O)Cc1ccc(NC(=O)NC(CC)CC)cc1
Second: O=C(NCC1(N2CCOCC2)CCSC1)Nc1ccc(F)cc1 (centres undefined)
The cytotoxicity at 10 µM of the first is higher: -6.93% for the first, -10.2% for the second.

Compared with Cc1nc(CC(=O)N2CCN(C(C)c3ccccc3F)CC2)cs1 (centres undefined), Cc1nc(C2CCCN(C(=O)COCc3ccccc3Cl)C2)no1 (centres undefined) is higher in cytotoxicity at 10 µM: 2.58% for the first, 5.8% for the second.

Going from COCc1noc(C2(c3ccc(Br)cc3)CCOCC2)n1 to Cc1ccc(CN2CCC3(CC2)C(=O)Nc2ccccc23)s1, the cytotoxicity at 10 µM rises from -9.61% to 2.88%.

Going from c1cncc(COCC2C[C@@H]3OCCN(Cc4cccnc4)[C@H]3C2)c1 (some centres undefined) to Fc1ccccc1CN1C[C@@H](OCc2ccncc2)[C@H]2OCCC[C@H]21, the cytotoxicity at 10 µM falls from 12.2% to -4.81%.

Compared with O=C1COC2(CCN(C(=O)[C@H]3CCCO3)CC2)CN1Cc1ccccn1, CN(Cc1ccco1)[C@@H]1CN(Cc2ccncc2)C[C@@H]2CCCO[C@@H]21 is higher in cytotoxicity at 10 µM: -0.524% for the first, 0.361% for the second.

First: O=C(O)C1(Cc2ccccc2F)CCCN(c2ncnc3[nH]ccc23)C1 (centres undefined)
Second: Fc1cccnc1CN1CCCCC1c1ccn2ccnc2n1 (centres undefined)
The cytotoxicity at 10 µM of the first is lower: -0.44% for the first, 0.505% for the second.

Compared with CC(C)Cc1noc(CN(C)c2cc(C(C)C)nc3ccnn23)n1, Cc1noc2ncnc(NC(CC(C)(C)C)c3cccnc3)c12 (centres undefined) is higher in cytotoxicity at 10 µM: -7.55% for the first, 1.41% for the second.

Going from CC(C)N1CCC(C(=O)N(C)CC(=O)c2ccc(O)cc2)CC1 to CC1CCN(c2nc3cn(-c4ccc5c(c4)OCO5)c(=O)c-3c[nH]2)CC1, the cytotoxicity at 10 µM falls from -4.33% to -14%.

Going from CO[C@@H]1CC[C@H]2[C@H]1OCCN2CC1CC1 to c1cc(-c2ccc3nc(C4CCN(CC5CC5)CC4)nn3c2)cs1, the cytotoxicity at 10 µM falls from 11.4% to -12.2%.

Compared with O=C(c1cscn1)N1CCc2ncnc(-c3cccnc3)c2CC1, COCCN1CCC2(CC1)CC(COC)N(c1ncccn1)C2 (centres undefined) is lower in cytotoxicity at 10 µM: -1.6% for the first, -3.53% for the second.

Reference: ChEMBL document CHEMBL4513216, “Probing the Open Global Health Chemical Diversity Library for Multistage-Active Starting Points for Next-Generation Antimalarials” (ACS Infect Dis, 2020)
